From ChEMBL document CHEMBL1122788, “Quantitative relationships between alpha-adrenergic activity and binding affinity of alpha-adrenoceptor agonists and antagonists” (J Med Chem, 1984)
Structures can show the parent of a compound that is named as a salt.

Key:
[1] = molecular target: T1, Adrenergic receptor alpha-2 (Rattus norvegicus, UniProt P22086+P19328+P22909); assay: 50% inhibition of specific [3H]clonidine binding (0.4 nM) to Alpha-2 adrenergic receptors in rat isolated brain membranes; type: cell membranes, Membrane
T1 sequence (P22086 whole entry): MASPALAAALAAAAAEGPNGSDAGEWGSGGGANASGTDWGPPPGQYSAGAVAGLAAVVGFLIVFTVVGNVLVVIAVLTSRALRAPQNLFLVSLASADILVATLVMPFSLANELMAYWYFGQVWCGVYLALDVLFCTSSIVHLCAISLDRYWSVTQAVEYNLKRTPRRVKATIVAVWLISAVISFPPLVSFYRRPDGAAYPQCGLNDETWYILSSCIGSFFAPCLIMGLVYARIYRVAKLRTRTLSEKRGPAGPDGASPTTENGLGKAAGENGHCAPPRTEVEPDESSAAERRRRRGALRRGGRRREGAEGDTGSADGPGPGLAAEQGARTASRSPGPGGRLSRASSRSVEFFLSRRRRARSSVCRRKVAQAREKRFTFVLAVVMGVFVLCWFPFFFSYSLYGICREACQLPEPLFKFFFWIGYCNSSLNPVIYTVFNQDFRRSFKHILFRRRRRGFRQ
T1 sequence (P19328 whole entry): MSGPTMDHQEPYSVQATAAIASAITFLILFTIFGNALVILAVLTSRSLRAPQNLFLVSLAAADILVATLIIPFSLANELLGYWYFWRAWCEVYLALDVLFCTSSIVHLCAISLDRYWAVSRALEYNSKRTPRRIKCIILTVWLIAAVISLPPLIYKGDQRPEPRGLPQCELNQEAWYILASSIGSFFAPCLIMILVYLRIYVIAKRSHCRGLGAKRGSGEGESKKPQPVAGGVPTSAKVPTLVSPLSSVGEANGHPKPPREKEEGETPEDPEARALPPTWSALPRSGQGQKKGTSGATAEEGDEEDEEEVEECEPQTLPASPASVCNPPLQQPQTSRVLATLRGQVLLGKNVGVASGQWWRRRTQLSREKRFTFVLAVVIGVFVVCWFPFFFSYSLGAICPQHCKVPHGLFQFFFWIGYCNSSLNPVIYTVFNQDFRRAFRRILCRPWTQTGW
T1 sequence (P22909 whole entry): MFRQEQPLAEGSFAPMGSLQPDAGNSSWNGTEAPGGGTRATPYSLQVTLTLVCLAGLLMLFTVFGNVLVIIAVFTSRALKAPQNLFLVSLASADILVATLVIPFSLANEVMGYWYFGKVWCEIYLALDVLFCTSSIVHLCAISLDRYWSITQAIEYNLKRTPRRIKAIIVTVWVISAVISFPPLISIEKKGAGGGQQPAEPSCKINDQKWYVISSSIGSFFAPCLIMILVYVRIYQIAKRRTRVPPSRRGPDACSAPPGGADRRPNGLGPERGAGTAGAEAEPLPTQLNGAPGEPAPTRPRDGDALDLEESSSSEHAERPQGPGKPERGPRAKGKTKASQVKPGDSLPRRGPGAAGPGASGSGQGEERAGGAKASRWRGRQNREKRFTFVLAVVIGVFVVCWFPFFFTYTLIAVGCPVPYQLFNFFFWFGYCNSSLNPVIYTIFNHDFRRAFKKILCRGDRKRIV
Summary of the method: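 Whole rat brain (minus cerebellum) from male Wistar rats (200–250 g), homogenized in ice-cold 50 mM Tris-HCl pH 7.7 and washed twice at 50000g. Bound ligand was collected by rapid filtration and counted. IC50 was derived by log-probit analysis.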

Rattus norvegicus [2] = assay: Hypertensive activity (increase in arterial pressure to 60 mmHg)) after i.v. administration to pithed rats.
[3] = molecular target: T2, Adrenergic receptor alpha-1 (Rattus norvegicus, UniProt P15823+P23944+P43140); assay: Binding affinity against alpha-1 adrenergic receptor is the ability to inhibit the specific [3H]prazosin binding (0.2 nM) to rat isolated brain membranes by 50% was reported.
T2 sequence (P15823 whole entry): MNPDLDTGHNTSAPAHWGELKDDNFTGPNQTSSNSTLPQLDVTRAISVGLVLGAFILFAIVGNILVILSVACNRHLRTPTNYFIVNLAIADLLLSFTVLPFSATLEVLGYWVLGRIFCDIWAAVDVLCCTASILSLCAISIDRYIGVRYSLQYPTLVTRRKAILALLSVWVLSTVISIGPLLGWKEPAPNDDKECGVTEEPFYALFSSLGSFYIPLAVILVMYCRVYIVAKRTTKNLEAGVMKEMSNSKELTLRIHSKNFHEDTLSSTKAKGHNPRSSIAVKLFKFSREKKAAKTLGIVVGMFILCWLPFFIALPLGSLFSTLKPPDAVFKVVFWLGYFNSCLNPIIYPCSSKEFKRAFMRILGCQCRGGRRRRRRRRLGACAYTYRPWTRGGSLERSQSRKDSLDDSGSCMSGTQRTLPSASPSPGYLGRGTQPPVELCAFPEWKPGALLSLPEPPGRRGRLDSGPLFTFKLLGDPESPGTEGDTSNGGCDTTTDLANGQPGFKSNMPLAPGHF
T2 sequence (P23944 whole entry): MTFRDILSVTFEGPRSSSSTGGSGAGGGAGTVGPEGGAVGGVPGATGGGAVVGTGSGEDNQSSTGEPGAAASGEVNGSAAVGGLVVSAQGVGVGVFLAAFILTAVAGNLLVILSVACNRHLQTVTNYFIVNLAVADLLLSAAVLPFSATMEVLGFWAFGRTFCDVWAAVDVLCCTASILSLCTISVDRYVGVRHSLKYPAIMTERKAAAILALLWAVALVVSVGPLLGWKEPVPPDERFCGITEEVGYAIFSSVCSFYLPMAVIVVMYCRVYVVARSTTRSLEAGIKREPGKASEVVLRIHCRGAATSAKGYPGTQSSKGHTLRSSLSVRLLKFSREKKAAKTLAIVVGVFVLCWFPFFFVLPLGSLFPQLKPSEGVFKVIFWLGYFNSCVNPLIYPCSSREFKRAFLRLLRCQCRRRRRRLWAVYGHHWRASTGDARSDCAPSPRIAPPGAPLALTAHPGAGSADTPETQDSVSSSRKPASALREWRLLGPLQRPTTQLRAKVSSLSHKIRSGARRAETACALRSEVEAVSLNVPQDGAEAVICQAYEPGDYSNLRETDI
T2 sequence (P43140 whole entry): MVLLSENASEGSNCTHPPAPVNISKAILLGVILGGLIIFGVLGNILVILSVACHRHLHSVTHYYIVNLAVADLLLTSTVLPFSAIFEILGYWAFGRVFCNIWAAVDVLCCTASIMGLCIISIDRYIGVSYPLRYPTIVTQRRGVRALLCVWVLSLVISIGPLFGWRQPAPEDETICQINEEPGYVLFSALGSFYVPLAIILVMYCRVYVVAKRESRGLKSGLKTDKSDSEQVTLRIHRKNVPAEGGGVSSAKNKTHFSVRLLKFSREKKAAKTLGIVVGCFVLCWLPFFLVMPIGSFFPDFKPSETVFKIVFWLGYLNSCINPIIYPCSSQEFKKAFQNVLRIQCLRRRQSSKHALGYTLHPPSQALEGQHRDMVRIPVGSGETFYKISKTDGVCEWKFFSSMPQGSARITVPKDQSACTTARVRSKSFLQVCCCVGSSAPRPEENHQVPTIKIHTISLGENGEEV

[4] = Apparent partion coefficient of compound was evaluated in octanol/buffer at pH of 7.4 at 37 degree Centigrade; type: physicochemical; settings: pH 7.4
[5] = molecular target: T1, Adrenergic receptor alpha-2; assay: Binding affinity against Alpha-2 adrenergic receptor is the ability to inhibit the specific [3H]-clonidine binding (0.4 nM) to rat isolated brain membranes by 50% was reported; 5.9*10e-8; type: tissue-based, Membrane
[6] = molecular target: T2, Adrenergic receptor alpha-1; assay: Binding affinity against alpha-1 adrenergic receptor is the ability to inhibit the specific [3H]prazosin binding (0.2 nM) to rat isolated brain membranes by 50% was reported; 8.9*10e-7; type: tissue-based, Membrane
[7] = molecular target: T1, Adrenergic receptor alpha-2; assay: Binding affinity against Alpha-2 adrenergic receptor is the ability to inhibit the specific [3H]clonidine binding (0.4 nM) to rat isolated brain membranes by 50% was reported; 1.4*10e-7; type: tissue-based, Membrane
Summary of the method: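 Whole rat brain (minus cerebellum) from male Wistar rats (200–250 g), homogenized in ice-cold 50 mM Tris-HCl pH 7.7 and washed twice at 50000g. […] Bound ligand was collected by rapid filtration and counted. IC50 was derived by log-probit analysis.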

[8] = molecular target: T2, Adrenergic receptor alpha-1; assay: Binding affinity against alpha-1 adrenergic receptor is the ability to inhibit the specific [3H]prazosin binding (0.2 nM) to rat isolated brain membranes by 50% was reported; 6.1*10e-5; type: tissue-based, Membrane
Rattus norvegicus [9] = assay: Hypotensive activity (25% decrease in arterial pressure) after i.v. administration to anesthetized normotensive rats.
[10] = molecular target: T2, Adrenergic receptor alpha-1; assay: Binding affinity against alpha-1 adrenergic receptor is the ability to inhibit the specific [3H]prazosin binding (0.2 nM) to rat isolated brain membranes by 50% was reported; 5.8*10e-7; type: tissue-based, Membrane
Summary of the method: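 Whole rat brain (minus cerebellum) from male Wistar rats (200–250 g), homogenized in ice-cold 50 mM Tris-HCl pH 7.7 and washed twice at 50000g. […] Bound ligand was collected by filtration and counted. IC50 was derived by log-probit analysis.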

CN(C)C1CCc2c(ccc(O)c2O)C1 (stereo not given)
IC50 [1]: 17 nM
pC60 (Rattus norvegicus [2]): 1.2 uM kg-1
IC50 [3]: 39000 nM

COc1ccc(OC)c(C(O)C(C)N)c1 (stereo not given) [METHOXAMINE]
IC50 [1]: 3600 nM
pC60 (Rattus norvegicus [2]): 0.75 uM kg-1
IC50 [3]: 170000 nM

c1ccc(C2CC2)c(OCC2=NCCN2)c1 [CIRAZOLINE]
logD [4]: 0.53
IC50 [5]: 59 nM
IC50 [6]: 890 nM
pC60 (Rattus norvegicus [2]): 2.36 uM kg-1

Cc1cccc(C)c1NC1=NCCCS1 [XYLAZINE]
IC50 [7]: 140 nM
IC50 [8]: 61000 nM
pC60 (Rattus norvegicus [2]): -0.02 uM kg-1
pC25 (Rattus norvegicus [9]): 0.62 uM kg-1

Clc1cccc(Cl)c1NC1=NCCN1 [CLONIDINE]
pC60 (Rattus norvegicus [2]): 1.78 uM kg-1
pC25 (Rattus norvegicus [9]): 2.04 uM kg-1

CNCC(O)c1cccc(NS(C)(=O)=O)c1 (stereo not given) [AMIDEPHRINE MESYLATE]
IC50 [1]: 1900 nM
pC60 (Rattus norvegicus [2]): 1.36 uM kg-1
IC50 [3]: 40000 nM

c1ccc2c(CC3=NCCN3)cccc2c1 [NAPHAZOLINE]
pC60 (Rattus norvegicus [2]): 1.83 uM kg-1
pC25 (Rattus norvegicus [9]): 0.95 uM kg-1

CNC[C@H](O)c1cccc(O)c1 [PHENYLEPHRINE]
pC60 (Rattus norvegicus [2]): 1.55 uM kg-1

N=C(N)N/N=C/c1c(Cl)cccc1Cl [GUANABENZ]
IC50 [1]: 1.7 nM
pC60 (Rattus norvegicus [2]): 0.93 uM kg-1

Cc1cc(C(C)(C)C)cc(C)c1CC1=NCCN1 [XYLOMETAZOLINE]
IC50 [10]: 580 nM
pC60 (Rattus norvegicus [2]): 1.12 uM kg-1
pC25 (Rattus norvegicus [9]): 0.26 uM kg-1

CCCN(CCC)C1CCc2c(O)cccc2C1 (stereo not given) [5-OH-DPAT]
IC50 [1]: 850 nM
pC60 (Rattus norvegicus [2]): -0.13 uM kg-1
IC50 [3]: 18000 nM
